Screening results from PubChem.
AHR activator – AHR activators, primary screen, cell-based, luminescence, luciferase reporter, human. AHR-responsive luciferase reporter cells. AID 2796, 2010. Aryl hydrocarbon receptor (Homo sapiens), P35869. actives 2.5% (n = 320,000). activation, % at 5 µM; in the data active means activation above about 47%
Hep lipid drop – inhibitors of hepatocyte lipid droplet formation, primary screen, imaging, high-throughput imaging, BODIPY stain. AML12 mouse hepatocytes, oleate lipid droplets. inhibition, % at 6.5 µM. actives 0.4% (n = 240,000);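 active means lipid droplet intensity inhibited by at least 50%, with more than 500 cells counted; inconclusive means wells with under 300 cells, treated as cytotoxic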
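Assay system: AML12 hepatocytes (mouse); Probe or stimulus: oleic acid at 100 µM to induce lipid droplet formation; Dosing: compound at 6.5 µM only; Schedule: compound with oleate, overnight; Detection: fluorescence imaging, 20x objective, two fields per well; Measure: % inhibition of lipid droplet signal.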
CR mimetic SO – reduction of superoxide in aged yeast, primary screen, HTS; actives 0.18% (n = 330,000); AID 2690, 2010; superoxide response (% of plate mean), % at 10 µM; S. cerevisiae aged cells, superoxide DHE fluorescence; hits give low values;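 active means superoxide response under a set limit, about three screen SD below normal, cut at about 65% in these data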;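 further: yeast aged for seven days with compound at 30 °C before DHE staining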
SMARCA2 act – SMARCA2 (BRM) function activators, primary screen, cell-based, luminescence, high throughput | MG213 cells, MMTV-luciferase reporter, dexamethasone, overnight | activation, % at 9.1 µM | actives 1% (n = 370,000) | AID 652017, 2013; in the data active means activation above about 7.8%
SR-BI HDL uptake – inhibitors of SR-BI mediated HDL lipid uptake, primary screen, ldlA[mSR-BI] cells, fluorescence, single point | inhibition, % at 12.5 µM | Scavenger receptor class B member 1 (Mus musculus), Q61009 | actives 0.96% (n = 320,000) | ldlA[mSR-BI] CHO cells, DiI-HDL uptake fluorescence, 3 h;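 active means mean replicate inhibition of at least 70% and a set share of replicates each scoring 70 or more; inconclusive means meets just one of the two criteria; inactive means fails both criteria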
Target sequence (Q61009 whole entry, looked up): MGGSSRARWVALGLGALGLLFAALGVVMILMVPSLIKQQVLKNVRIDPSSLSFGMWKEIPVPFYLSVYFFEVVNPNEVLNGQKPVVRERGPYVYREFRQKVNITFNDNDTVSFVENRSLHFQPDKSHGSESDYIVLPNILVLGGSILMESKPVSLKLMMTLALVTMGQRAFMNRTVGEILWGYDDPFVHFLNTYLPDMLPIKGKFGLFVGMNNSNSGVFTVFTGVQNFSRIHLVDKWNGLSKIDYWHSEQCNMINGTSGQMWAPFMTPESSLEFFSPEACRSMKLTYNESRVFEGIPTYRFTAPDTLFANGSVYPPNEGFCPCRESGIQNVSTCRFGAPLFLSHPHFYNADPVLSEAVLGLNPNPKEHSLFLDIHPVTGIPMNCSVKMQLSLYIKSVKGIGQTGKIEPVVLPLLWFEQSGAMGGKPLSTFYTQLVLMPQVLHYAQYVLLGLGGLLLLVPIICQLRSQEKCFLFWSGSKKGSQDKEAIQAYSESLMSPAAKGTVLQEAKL
SR-BI uptake up – activators of SR-BI mediated DiI-HDL uptake, primary screen, ldlA[mSR-BI] CHO cells, DiI fluorescence | 3 h; 100 = double the neutral-control signal | activation, % at 12.5 µM | actives 0.096% (n = 320,000);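 active means mean replicate activation of at least 60% and every replicate at or above 60%; inconclusive means mean or all-replicate condition met, but not both; inactive means mean below 60% and not all replicates reaching 60%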
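Test system: SR-BI-overexpressing, LDLR-lacking CHO cells; Medium: Ham's F12 with 0.5% BSA, HEPES 25 mM, pH 7.4; Schedule: 3 h, 37 °C; Technique: bottom-read fluorescence, 550/595 nm.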
Numbers stand for hits; 0 = inactive; ? = inconclusive; - = no result given. This is a sample that favours compounds with a hit; in the whole collection about 4.3% have one here.

SMILES	AHR activator	Hep lipid drop	CR mimetic SO	SMARCA2 act	SR-BI HDL uptake	SR-BI uptake up
Cc1cccc2sc(NNC(=O)c3cc(-c4cccs4)nc4ccccc34)nc12	0	0	0	0	72	0
COc1cc2sc3ccc(-c4ccc5[nH]ccc5c4)cc3c(=O)c2cc1OC	0	-	0	0	75.1	0
Cc1cc(NC(=O)Nc2cc(C)nn2-c2ccccc2)n(-c2ccccc2)n1	0	0	0	0	84	0
CCN1/C(=C/C=C/C=C/c2sc3ccccc3[n+]2CC)Sc2ccccc21	0	0	0	-	-	-
COc1ccc(-c2csc(N3CCN(c4cc5c(cc4Cl)nc(-c4ccncc4)n5CCOCCO)CC3)n2)cc1	0	-	0	0	0	0
Cc1ccc(/C=N/Nc2ccccn2)s1	49	0	0	0	-	-
CC(C)(C)c1ccc(/C=N/NC(=S)Nc2cccnc2)cc1	0	0	0	-	-	-
CCCc1cc(=O)[nH]c(Nc2ccc3c(c2)OCCO3)n1	70.7	0	0	0	0	0
O=C(CSc1c[nH]c2ccccc12)NCc1ccc2c(c1)OCO2	0	0	0	0	0	0
COc1cccc(C(=O)NC(=S)Nc2ccc3c4c(cccc24)CC3)c1	66.7	-	0	0	0	0
N#CC(C(=S)Nc1ccccc1)c1nc2ccccc2[nH]1 (configuration not stated)	73	0	0	0	0	0
OCCCNc1ncnc2c1[nH]c1ccccc12	0	0	0	0	0	0
O=S1(=O)c2ccccc2-c2c(nnn2CC2CCCCC2)CN1C1CC1	-	-	-	0	-	-
Cc1ccc2nc(/C=C/c3cccc(F)c3)ccc2c1	47.5	0	0	0	0	0
O=C(N=Nc1c(O)[nH]c2ccccc12)c1cc(-c2cccs2)[nH]n1	83.8	0	0	0	0	?
Cc1ccc(C)c(N2CCN(C(=S)Nc3ccc4nc(N5CCN(C)CC5)cc(C)c4c3)CC2)c1	0	0	0	0	0	0
COc1cccc(-c2nc(NC3CCCC3)c3ccccc3n2)c1O	0	-	0	0	82.5	0
Cc1cc(-c2ccc(Cl)cc2)n2nc(C)cc2n1	0	0	0	0	0	0
COCCCNC(=O)Cn1c(=O)n(Cc2ccc(C(=O)NCCc3ccc(OC)c(OC)c3)cc2)c(=O)c2ccccc21	0	0	0	0	88.3	0
CCCCN1CN2CCc3ccccc3C2CS1(=O)=O (configuration not stated)	-	-	-	0	-	-
CCOC(=O)c1c(NC(=O)CC2Nc3cc(C)c(C)cc3NC2=O)sc(C)c1C (configuration not stated)	0	0	0	0	0	0
COc1ccc(Cl)cc1N(CC(=O)Nc1ccc2c(c1)OCO2)S(C)(=O)=O	75.7	-	0	0	0	0
Cc1cc(C)c(C(N)=O)c(Nc2cccc3ccccc23)n1	51.9	0	0	0	0	0
Cc1ccc(CN2CCCCC(NC(=O)c3ccc(COc4ccccc4)cc3)C2=O)cc1 (configuration not stated)	-	-	-	0	-	-
NC(=O)c1c(/N=C/c2cccs2)sc2c1CCCC2	69.8	0	0	0	-	-
SMILES	AHR activator	Hep lipid drop	CR mimetic SO	SMARCA2 act	SR-BI HDL uptake	SR-BI uptake up
CCC(C)N(C(=O)Cn1nc(Cc2ccncc2)c2ccccc2c1=O)C(C)CC (configuration not stated)	-	-	-	0	-	-
O=C(NC1CC1)C1=C[C@H](c2c[nH]c3ccccc23)C[C@H](OCCCCO)O1	72.0	0	0	0	0	0
CC(=O)c1c(C)[nH]c(C(=O)Nc2cccc(S(=O)(=O)N3CCCC3)c2)c1C	0	-	0	0	74	0
CCOc1ccc(OCC)c(NS(=O)(=O)c2cccc3nsnc23)c1	0	0	0	0	0	409.6
O=C(Nc1ccc(F)c(Cl)c1)C1CCCN(c2cnccn2)C1 (configuration not stated)	73	0	0	0	0	0
O=C(Nc1ccc2c(c1)OCCO2)c1ccccc1	0	-	0	-	0	0
O=[N+]([O-])c1cccc(-c2nc(NCc3ccccc3)c3ccccc3n2)c1	88	0	0	0	0	0
CCCCN1C[C@@H](COCc2ccccc2)Oc2cccc(F)c2S1(=O)=O	-	-	-	0	-	-
CC(=O)Nc1ccc(Nc2ncnc3c2cnn3-c2cccc(C)c2)cc1	0	0	0	7.9	0	0
O=C(Nc1ccc2c(c1)OCCO2)C(=O)c1c[nH]c2ccccc12	0	-	0	0	0	0
c1ccc(-c2cn3c(n2)SCC3)cc1	0	0	0	7.8	0	0
C[C@H](O)[C@@H]1CN2CCc3c([nH]c4c(-c5ccc6c(c5)OCO6)cccc34)[C@@H]2C[C@@H]1N(C)C(=O)c1ccccc1F	-	-	-	0	-	-
c1ccc(N/N=C(\Cc2nc3ccccc3[nH]2)c2ccccc2)cc1	149	0	0	0	0	0
C/C(=N\NC(N)=S)c1ccc2c(c1)OCCO2	0	0	0	0	76.1	0
COc1ccccc1C(=O)Nc1ccc(Oc2nnc(-c3ccc(C)cc3)c3ccccc23)cc1	0	0	0	0	84	0
O=C(NCc1cccnc1)c1cc2nc(-c3ccc4c(c3)OCO4)cc(C(F)(F)F)n2n1	0	0	0	0	-	-
O=C(CSc1nnc(-c2ccccc2)n1-c1ccc(Cl)cc1)Nc1ccccc1-c1ccccc1	-	-	-	0	-	-
COc1ccccc1CNC(=O)N(CCc1c(C)[nH]c2ccccc12)Cc1cccs1	-	-	-	0	-	-
O=C(N/N=C/c1cc([N+](=O)[O-])ccc1O)c1c[nH]c2ccccc12	0	0	0	0	-	-
CCN=C1S/C(=C/c2ccc(-c3ccc(F)cc3)o2)C(=O)N1CC	0	0	0	0	72	0
COc1ccc(C(=O)Nc2nnc(-c3cccs3)s2)cc1	66.7	0	0	0	0	0
CCCCCCCCN1C(=O)[C@@H](CC(=O)NCc2cccc(C(F)(F)F)c2)C[C@@]2(C(=O)OC)C1=C[C@H](C(C)C)O[C@@H]2C1CC1	-	-	-	0	-	-
CCOC(=O)C1=C(COC(=O)/C=C/c2cc(OC)c(OC)c(OC)c2)NC(=O)NC1C (configuration not stated)	0	0	0	0	81	0
Cc1ccc(C(=O)CSc2n[nH]c(C)n2)cc1	0	-	0	0	0	0
O=C(Nc1nc(-c2ccccc2)ns1)c1cccs1	106	0	0	0	0	0
Cc1ccccc1N1CCN(C2CCCN(C(=O)c3noc4c3CCCC4)C2)CC1 (configuration not stated)	0	0	0	0	83	0
CSc1ccccc1OCc1cc(C(=O)NC(C)Cc2cccc(C)n2)no1 (configuration not stated)	53	0	0	0	0	0
Cc1ccc(NC(=O)OCCCN2C(=O)CCC23CCC(C)CC3)cc1 (configuration not stated)	-	-	-	0	-	-
CC(C)C(C(=O)NCc1ccccc1)N1CCN(CCN2CCOCC2)CC1 (configuration not stated)	-	-	-	0	-	-
